Common to all, as to type: functional, Mesocricetus auratus
Assay [1] relates to Syrian golden hamster. In words: Antihyperlipidemic activity measured by decrease in cholesterol level in golden syrian hamster at 100 mg/kg, po relative to control. Also on record: scale not given: the % may be the effect or the level left. In a few lines:
(§1)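 Male golden Syrian hamsters (120–130 g), 8 per group, made hyperlipidemic on high fat diet with free access to diet and water throughout. Compound given orally in water from day 4 to day 10 (7 days); HFD hamsters given water only served as controls. On day 10, blood from nonfasted animals was drawn and cooled to 0 C for 15 min. Triglycerides, total cholesterol and HDL cholesterol were measured the same day in plasma without NaF using enzymatic kits.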

Assay [2] deals with Syrian golden hamster. In words: Antihyperlipidemic activity measured by glycerol level in golden syrian hamster at 100 mg/kg, po. In a few lines: (§2)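 High-fat-diet hyperlipidemic male golden Syrian hamsters (120–130 g, n=8 per group) were dosed orally in water vehicle on days 4–10; water-only HFD hamsters served as controls. On day 10, nonfasted blood was drawn into tubes containing 120 µL NaF (4.5 mg/mL) and chilled to 0 C for 15 min. Glycerol and free fatty acids were assayed in this NaF plasma on a clinical chemistry analyser.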

In assay [3] the test system is Syrian golden hamster. In words: Antihyperlipidemic activity measured by HDL/total cholesterol ratio in golden syrian hamster at 100 mg/kg, po. In a few lines:
as §1

Assay [4] has as its system Syrian golden hamster. In words: Antihyperlipidemic activity measured by cholesterol level in golden syrian hamster at 100 mg/kg, po. A digest of the protocol:
as §1

The subject of assay [5] is Syrian golden hamster. In words: Antihyperlipidemic activity measured by HDL level in golden syrian hamster at 100 mg/kg, po. In a few lines:
as §1

In assay [6] the test system is Syrian golden hamster. In words: Antihyperlipidemic activity measured by free fatty acid level in golden syrian hamster at 100 mg/kg, po. A digest of the protocol:
as §2

In assay [7] the test system is Syrian golden hamster. In words: Antihyperlipidemic activity measured by decrease in triglyceride level in golden syrian hamster at 100 mg/kg, po relative to control. On the set-up: scale not given: the % may be the effect or the level left. In a few lines:
as §1

Assay [8] relates to Syrian golden hamster. In words: Antihyperlipidemic activity measured by increase in HDL/total cholesterol ratio in golden syrian hamster at 100 mg/kg, po relative to control. A digest of the protocol:
as §1

Assay [9] has as its system Syrian golden hamster. In words: Antihyperlipidemic activity measured by triglyceride level in golden syrian hamster at 100 mg/kg, po. In a few lines: as §1
The test system of assay [10] is Syrian golden hamster. In words: Antihyperlipidemic activity measured by increase in free fatty acid level in golden syrian hamster at 100 mg/kg, po relative to control. A digest of the protocol:
as §2

Assay [11] concerns Syrian golden hamster. In words: Antihyperlipidemic activity measured by increase in glycerol level in golden syrian hamster at 100 mg/kg, po relative to control. In a few lines: as §2
The subject of assay [12] is Syrian golden hamster. In words: Antihyperlipidemic activity measured by decrease in free fatty acid level in golden syrian hamster at 100 mg/kg, po relative to control. On the set-up: scale not given: the % may be the effect or the level left. In a few lines:
as §2

Assay [13] deals with Syrian golden hamster. In words: Antihyperlipidemic activity measured by decrease in glycerol level in golden syrian hamster at 100 mg/kg, po relative to control. On the set-up: scale not given: the % may be the effect or the level left. In a few lines:
as §2

Assay [14] deals with Syrian golden hamster. In words: Antihyperlipidemic activity measured by increase in HDL level in golden syrian hamster at 100 mg/kg, po relative to control. In a few lines: as §1
Assay [15] relates to Syrian golden hamster. In words: Antihyperlipidemic activity measured by increase in cholesterol level in golden syrian hamster at 100 mg/kg, po relative to control. In a few lines:
as §1

In assay [16] the test system is Syrian golden hamster. In words: Antihyperlipidemic activity measured by increase in triglyceride level in golden syrian hamster at 100 mg/kg, po relative to control. In a few lines:
as §1

Assay [17] has as its system Syrian golden hamster. In words: Antihyperlipidemic activity measured by decrease in HDL/total cholesterol ratio in golden syrian hamster at 100 mg/kg, po relative to control. Also on record: scale not given: the % may be the effect or the level left. In a few lines:
as §1

Turning to `OC[C@H]1O[C@](O)(CO)[C@@H](O[C@@H]2OC[C@@H](O)[C@@H](O)[C@H]2O)[C@@H]1O`, the Activity was 23% with Syrian golden hamster [1]; 0.99 mM in the assay with Syrian golden hamster [2]; 8.9 mM with Syrian golden hamster [4]; 3.14 mM with Syrian golden hamster [5]; 924.84 µM in the assay on Syrian golden hamster [6]; 9% with Syrian golden hamster [7]. Besides, the Activity is recorded as 31% with Syrian golden hamster [8], 13.09 mM with Syrian golden hamster [9], 28% in the assay with Syrian golden hamster [10] and 18% in the assay with Syrian golden hamster [11]. Besides, the Ratio in the assay with Syrian golden hamster [3] is 0.35.

Regarding `OC[C@H]1O[C@](O)(CO)[C@@H](O[C@@H]2OC[C@@H](O)[C@H](O)[C@H]2O)[C@@H]1O`, the Activity is 0.61 mM with Syrian golden hamster [2]; 12 mM in the assay with Syrian golden hamster [4]; 4% in the assay with Syrian golden hamster [12]; 3.26 mM in the assay with Syrian golden hamster [5]; 28% in the assay with Syrian golden hamster [13]; 692.34 µM with Syrian golden hamster [6]. Also, the Activity with Syrian golden hamster [14] amounted to 5%; in the assay with Syrian golden hamster [7], 30%; in the assay with Syrian golden hamster [9], 10.08 mM. In addition, the Ratio in the assay on Syrian golden hamster [3] was found to be 0.27.

Turning to `OC[C@H]1O[C@](O)(CO)[C@@H](O[C@H]2O[C@H](CO)[C@@H](O)[C@H](O)[C@@H]2O)[C@@H]1O`, the Activity in the assay with Syrian golden hamster [15] is 32%; with Syrian golden hamster [2], 0.66 mM; in the assay with Syrian golden hamster [4], 15.26 mM; with Syrian golden hamster [12], 30%; in the assay on Syrian golden hamster [5], 4.33 mM; in the assay with Syrian golden hamster [13], 21%. Moreover, the Activity in the assay on Syrian golden hamster [6] was determined as 510.7 µM; in the assay on Syrian golden hamster [14] it was 40%; in the assay with Syrian golden hamster [7] it was 29%; in the assay with Syrian golden hamster [8], 5%; in the assay on Syrian golden hamster [9], 10.16 mM. For the same compound, the Ratio in the assay with Syrian golden hamster [3] is recorded as 0.28.

Regarding `OC[C@H]1O[C@](O)(CO)[C@@H](O[C@H]2OC[C@@H](O)[C@@H](O)[C@@H]2O)[C@@H]1O`, the Activity in the assay on Syrian golden hamster [15] was 4%; in the assay on Syrian golden hamster [16] it was 6%; in the assay with Syrian golden hamster [2], 1 mM; in the assay on Syrian golden hamster [4], 12.04 mM; with Syrian golden hamster [5], 3.49 mM; in the assay on Syrian golden hamster [6] it was 708.69 µM. Also, the Activity was found to be 13% in the assay with Syrian golden hamster [14], 7% in the assay on Syrian golden hamster [8], 15.26 mM with Syrian golden hamster [9] and 19% with Syrian golden hamster [11]. For the same compound, the Ratio with Syrian golden hamster [3] was determined as 0.29.

Take `OC[C@H]1O[C@@H](O[C@H]2[C@H](O)[C@@H](CO)O[C@]2(O)CO)[C@H](O)[C@@H](O)[C@H]1O`: the Activity is 52% in the assay on Syrian golden hamster [15]; 0.82 mM in the assay with Syrian golden hamster [2]; 17.59 mM with Syrian golden hamster [4]; 38% in the assay on Syrian golden hamster [12]; 3.6 mM in the assay on Syrian golden hamster [5]; 450 µM in the assay with Syrian golden hamster [6]. Besides, the Activity in the assay on Syrian golden hamster [14] is listed as 16%; in the assay on Syrian golden hamster [17], 22%; with Syrian golden hamster [7] it was 52%; in the assay on Syrian golden hamster [9], 6.88 mM. Besides, in the assay with Syrian golden hamster [3], the Ratio is listed as 0.21.

Turning to `C[C@@H]1O[C@@H](O[C@H]2[C@H](O)[C@@H](CO)O[C@]2(O)CO)[C@H](O)[C@H](O)[C@H]1O`, the Activity was found to be 24% in the assay with Syrian golden hamster [1]; 1.11 mM in the assay with Syrian golden hamster [2]; 8.82 mM in the assay with Syrian golden hamster [4]; 3.1 mM in the assay with Syrian golden hamster [5]; 833.12 µM in the assay with Syrian golden hamster [6]; 30% in the assay on Syrian golden hamster [8]. Also, the Activity was 14.17 mM in the assay with Syrian golden hamster [9], 15% in the assay on Syrian golden hamster [10] and 32% in the assay with Syrian golden hamster [11]. Moreover, the Ratio in the assay on Syrian golden hamster [3] is on record as 0.35.

With `OC[C@H]1O[C@](O)(CO)[C@@H](O[C@@H]2O[C@H](CO)[C@@H](O[C@H]3O[C@H](CO)[C@@H](O)[C@H](O)[C@H]3O)[C@H](O)[C@H]2O)[C@@H]1O`, the Activity is 0.82 mM in the assay with Syrian golden hamster [2]; 11.38 mM in the assay on Syrian golden hamster [4]; 3.43 mM in the assay on Syrian golden hamster [5]; 726.74 µM in the assay with Syrian golden hamster [6]; 11% in the assay with Syrian golden hamster [14]; 11% in the assay with Syrian golden hamster [7]. Further, the Activity with Syrian golden hamster [8] was 12%; in the assay on Syrian golden hamster [9], 12.76 mM. Moreover, the Ratio with Syrian golden hamster [3] was 0.3.

As to `OC[C@H]1O[C@@](CO)(O[C@H]2O[C@H](CO)[C@@H](O)[C@H](O)[C@H]2O)[C@@H](O[C@H]2O[C@H](CO)[C@@H](O)[C@H](O)[C@H]2O)[C@@H]1O` [MELEZITOSE], the Activity in the assay on Syrian golden hamster [15] came out at 12%; in the assay with Syrian golden hamster [2], 0.71 mM; with Syrian golden hamster [4] it was 13 mM; in the assay with Syrian golden hamster [12] it was 30%; in the assay on Syrian golden hamster [5], 4.95 mM; in the assay on Syrian golden hamster [13] it was 15%. For the same compound, the Activity in the assay on Syrian golden hamster [6] was 510.7 µM; in the assay on Syrian golden hamster [14], 59%; in the assay with Syrian golden hamster [7] it was 51%; in the assay on Syrian golden hamster [8] it was 41%; with Syrian golden hamster [9], 6.98 mM. Moreover, the Ratio in the assay with Syrian golden hamster [3] turned out to be 0.38.

In the case of `OC[C@H]1O[C@H](OC[C@H]2O[C@H](O[C@]3(CO)O[C@H](CO)[C@@H](O)[C@@H]3O)[C@H](O)[C@@H](O)[C@@H]2O)[C@H](O)[C@@H](O)[C@H]1O` [RAFFINOSE], the Activity with Syrian golden hamster [1] was determined as 35%; with Syrian golden hamster [2] it was 0.86 mM; in the assay on Syrian golden hamster [4] it was 7.55 mM; in the assay with Syrian golden hamster [12] it was 25%; in the assay on Syrian golden hamster [5] it was 3.41 mM; in the assay with Syrian golden hamster [6], 540.49 µM. In addition, the Activity in the assay on Syrian golden hamster [14] is on record as 10%; with Syrian golden hamster [7], 44%; in the assay on Syrian golden hamster [8], 66%; in the assay with Syrian golden hamster [9] it was 8.06 mM. In addition, in the assay with Syrian golden hamster [3], the Ratio is reported as 0.45.
